Rows were chosen to be rich in hits. Some 2.4% of all compounds tested hit in one or more screens of this group.
pCIP destab: compounds decreasing mouse p/CIP protein stability; Q05BA5; F442A p/CIP-EGFP cells, EGFP fluorescence, 16 h; decrease of EGFP signal, % at 10 µM; 290,000 tested, 0.01% active; AID 1984;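 active = EGFP signal decrease of at least 30% at 10 µM or well 3 SD below plate mean, unless failing retest; inactive = the rest, including hits failing retest or dose response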
H9c2 protect: myocardial damage modulation in H9c2 cells; H9c2 cardiomyocytes, H2O2 injury protection, ATPLite, 2 h; protection from H2O2 cell death, % at 20 µM; 360,000 tested, 0.63% active; AID 588492;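 active = compounds giving at least 50% protection of heart cells from peroxide-induced death in the single-dose screen, raw or plate-pattern-corrected value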
PP5 primary: PP5 (human) phosphatase inhibition. P53041. purified PP5c, OMFP substrate fluorescence. inhibition, % at 6.7 µM. 320,000 tested, 0.18% active. AID 1987;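 active = inhibition above the campaign's mean inhibition across all tested compounds plus 3 SD, cut at about 9.5% in these data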
Target sequence (P53041 whole entry, looked up): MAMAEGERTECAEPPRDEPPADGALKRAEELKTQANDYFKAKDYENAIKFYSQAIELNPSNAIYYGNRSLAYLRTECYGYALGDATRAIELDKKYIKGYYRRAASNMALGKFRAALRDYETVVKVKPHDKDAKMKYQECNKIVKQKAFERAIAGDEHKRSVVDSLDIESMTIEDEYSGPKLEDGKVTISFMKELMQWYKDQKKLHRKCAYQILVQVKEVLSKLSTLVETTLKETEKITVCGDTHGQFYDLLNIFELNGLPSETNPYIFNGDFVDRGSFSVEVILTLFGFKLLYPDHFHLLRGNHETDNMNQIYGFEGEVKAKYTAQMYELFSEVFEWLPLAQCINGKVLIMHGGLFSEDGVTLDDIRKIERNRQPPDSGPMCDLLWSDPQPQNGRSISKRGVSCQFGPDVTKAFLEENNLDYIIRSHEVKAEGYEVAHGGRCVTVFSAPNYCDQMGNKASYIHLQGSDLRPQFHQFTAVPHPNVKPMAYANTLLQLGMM
GASC-1 inh: human JMJD2C demethylase inhibition | Q9H3R0 | GST-JMJD2C(1-420) H3K9me3 demethylation, DELFIA europium | inhibition, % at 2.35 µM | 330,000 tested, 0.069% active;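 active = more than half of a compound's replicate wells show inhibition beyond 50%, single wells judged on their own value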;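 also: signal counts dimethyl H3K9 product captured on neutravidin plate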
CTSL1 counter: cathepsin L1 inhibition, PFM18AAP counter-screen. recombinant F. hepatica cathepsin L1, Z-Leu-Arg-MCA fluorescence. inhibition, % at 5.96 µM. 300,000 tested, 0.49% active. AID 1906;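 active = inhibition above the mean of all tested compounds plus 3 SD, set per screening campaign, cut at about 17% in these data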
T cruzi repl: blocks replication of Trypanosoma cruzi; T. cruzi beta-gal in NIH3T3, luminescence, 90 h; inhibition, % (concentration not given with the values); 300,000 tested, 1.4% active; AID 1885;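 active = mean inhibition across valid replicates above about 55%, limit read from the data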;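 also: signal also drops with host cell toxicity which is not excluded here; higher percent means less beta-gal luminescence so fewer parasites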
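System: NIH/3T3 fibroblasts plus reporter T. cruzi. Medium: DMEM plus 2% FBS. Probe or stimulus: 5000 reporter trypomastigotes per well. Compound: single 50 nL compound addition per well in DMSO. Incubation: co-culture of at least 90 h after 3 h attachment. Detection: GalScreen β-gal luminescence, detergent lysis, 60 min. Evaluation: parasite load inhibition, %.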
Numbers stand for hits; - = inactive; ? = inconclusive; . = not tested or not shown.

SMILES | pCIP destab | H9c2 protect | PP5 primary | GASC-1 inh | CTSL1 counter | T cruzi repl
Cc1nc2c(-c3ccccc3)c[nH]n2c(=O)c1Cc1ccccc1 | - | - | - | - | - | 62.1
COC(=O)c1sc2nc(C)cc(C)c2c1N | - | - | - | - | - | -
Cc1ccc(Sc2cc(NCCCO)c([N+](=O)[O-])c3nonc23)cc1 | - | - | - | - | - | 55.6
CCN(CC)c1ccc(/C=C(\C#N)C(=O)NCc2ccco2)cc1 | - | . | - | - | 23 | .
Cc1nn(-c2cc(N3CCCCC3)ccc2N)c(=O)c2ccccc12 | - | - | - | - | - | ?
CN1/C(=C\C=[N+](C)c2ccccc2)C(C)(C)c2ccccc21 | - | - | - | - | - | 64
O=C(c1ccc([N+](=O)[O-])s1)N1CCN(c2ccccn2)CC1 | - | - | - | - | - | -
CN1CCc2c(sc3nc(SCC(N)=O)n(-c4ccccc4)c(=O)c23)C1 | - | - | - | - | - | -
CN(C)S(=O)(=O)c1ccc(NC(=O)CSc2nnc(-c3ccco3)n2N)cc1 | . | - | . | - | . | .
COc1cc(CNCCc2ccc(S(N)(=O)=O)cc2)ccc1OCc1ccc(Cl)cc1 | - | - | - | - | - | 65.8
O=C(C1=C[C@@H](c2csc3ccccc23)C[C@@H](OCc2ccc(CO)cc2)O1)N1CCN(Cc2ccccc2)CC1 | - | - | - | - | - | 68
C/C(=N\NC(=O)CCCNc1ccc(C)cc1)c1ccccn1 | - | 58 | - | - | - | -
COc1ccccc1NC(=O)COC(=O)c1ccc2ccccc2n1 | . | - | . | - | . | .
COc1cccc(NC(=O)CN(C)C(=O)Cc2n[nH]c(=O)c3ccccc23)c1 | . | 79 | - | - | . | .
Cc1c(C(=O)Nc2ccc(Cl)cc2)c2ccccn2c1CCc1ccncc1 | - | - | - | - | - | 63.1
COc1cccc(S(=O)(=O)N(C)C[C@@H]2OCc3cnnn3CCCC(=O)N([C@H](C)CO)C[C@@H]2C)c1 | . | - | . | . | . | .
CC(C)NCC(O)COC1CCC(C(C)(C)C)CC1 (stereo not drawn) | - | - | - | - | - | 57
CCOc1ccc(NC(=O)CN(C)C(=O)Cc2c[nH]c3ccccc23)cc1OCC | . | - | - | - | - | -
O=C(CN1CCC(n2nnc3cc(F)ccc32)CC1)NC1CC1 | - | - | - | - | - | -
Cc1ccc(Nc2nc(N/N=C\c3ccc4c(c3)OCO4)nc(N3CCOCC3)n2)cc1 | - | - | - | - | - | 58
O=C(Nc1ccc(-n2ccc(C(F)(F)F)n2)cc1)Nc1cccc(Cl)c1 | - | - | - | - | - | 62.1
COc1ccccc1C(=O)NCCC(=O)N1CCN(S(=O)(=O)c2ccccc2C(F)(F)F)CC1 | . | - | . | . | . | .
COc1ccc(-c2cc(=O)oc3cc(O)ccc23)cc1 | - | - | - | - | - | -
CCCC(CNC(C)=O)(C1=CCCCC1)c1ccccc1 (stereo not drawn) | . | - | . | . | . | .
COc1cc(NS(=O)(=O)c2ccc(C)cc2)c2ncccc2c1 | - | - | - | - | - | 78.5
SMILES | pCIP destab | H9c2 protect | PP5 primary | GASC-1 inh | CTSL1 counter | T cruzi repl
CSc1ccc(CN2CCC(n3nccc3NC(=O)CCCc3ccccc3)CC2)cc1 | - | - | - | - | - | -
COc1ccc(S(=O)(=O)N2CCN(c3cnccn3)CC2)cc1OC | . | - | . | - | . | .
Cc1ccccc1OCC(=O)NNC(=O)Cn1[nH]c(=O)c2ccccc2c1=O | . | 53 | . | - | . | .
Cc1nn(C)cc1CNC(=O)C1C2CCC(O2)C1C(=O)O (stereo not drawn) | - | . | 69.7 | - | - | -
S=C(NCc1ccc(Cl)cc1)NC1CCN(Cc2ccccc2)CC1 | - | - | - | - | - | 59.9
Cn1nc([N+](=O)[O-])nc1Oc1ccccc1N | - | - | - | - | - | 63
O=C1C(Cc2ccccc2)Nc2ncnc(N3CCN(c4ccccc4)CC3)c2N1Cc1ccc(Br)cc1 (stereo not drawn) | . | - | . | . | . | .
CC1CCCN(C(=O)CNS(=O)(=O)c2cccs2)C1 (stereo not drawn) | - | - | - | - | - | -
CC(C)(C)n1nnnc1C(c1ccc(F)cc1)N(Cc1ccc(F)cc1)Cc1ccco1 (stereo not drawn) | - | - | - | - | - | -
COC(=O)c1c(C)[nH]c(O)c1C=Nc1ccc(C(C)C)cc1 | - | - | - | - | - | 58
COc1cc2c(O)c3c(c(-c4ccc5c(c4)OCO5)c2cc1OC)C(=O)OC3 | - | - | - | - | - | 57
C#CCOCCOCCOCCNc1nc(N2CCN(C(=O)CCCCCCCCCCNC(=O)Cn3cc(C[C@@H](C)O)nn3)CC2)nc(N2CCN(C(=O)CCCCCCCCCCNC(=O)[C@H](CCCN=C(N)N)n3cc(C[C@@H](C)CC)nn3)CC2)n1 | . | - | - | - | - | 66
Cc1c(NC(=O)Nc2cccc(Cl)c2Cl)c(=O)n(-c2ccccc2)n1C | - | - | - | - | - | -
Cc1oc2c(CN3CCCC3)c(O)ccc2c(=O)c1-c1ccc(Br)cc1 | - | - | - | - | - | -
CCN(CC)C(=O)CSc1nc2ccccc2c(=O)[nH]1 | - | 65 | - | - | - | -
O=C(CCc1nc2ccccc2c(=O)[nH]1)Nc1cc(Cl)ccc1N1CCCC1 | . | - | - | . | . | .
Cc1c(NC(=S)N/N=C/c2ccc(Br)cc2)c(=O)n(-c2ccccc2)n1C | - | - | - | - | - | -
Cc1ccc(-c2nn(-c3cc(N4CCNCC4)ccc3[N+](=O)[O-])c(=O)c3ccccc23)cc1 | - | - | - | - | - | 73
Cc1ccc(C(c2nnnn2C(C)(C)C)N(Cc2ccco2)Cc2cccs2)cc1 (stereo not drawn) | - | - | - | - | - | 63.8
Cc1ccc(NC(=O)/C=C/c2cccs2)c([N+](=O)[O-])c1 | - | - | - | 55.6 | - | -
CN(C)CCNc1c2c(c(C#N)c3nc4ccccc4n13)CCCC2 | - | - | - | - | - | 62
COc1ccc(NC(=O)COC(=O)c2c(C)noc2C)cc1Cl | . | - | . | . | . | .
Cc1nc(N/C(N)=N/S(=O)(=O)c2ccccc2)nc2ccccc12 | . | - | . | - | . | .
CC(=O)c1ccc(N2CCC(c3cc(-c4ccc(Cl)cc4)n[nH]3)CC2)c([N+](=O)[O-])c1 | - | - | - | - | - | 74.0
Cc1cc(C(=O)N2CCCC(C)(C(=O)NS(=O)(=O)C3CC3)C2)nn1C(C)(C)C (stereo not drawn) | . | - | . | . | . | .
Cc1cc(N2CCN(C)CC2)ccc1NC(=O)c1ccc(-c2ccc(Cl)cc2)o1 | . | - | - | ? | - | 59
COc1ccc2nc(C(F)(F)Cl)c(C#N)c(N)c2c1 | - | - | - | - | - | -

Assay outcomes: PubChem BioAssay, several laboratories
